Measured values: ChEMBL document CHEMBL4364256, “Design, synthesis and biological evaluation of antimicrobial diarylimine and -amine compounds targeting the interaction between the bacterial NusB and NusE proteins” (Eur J Med Chem, 2019)
Converted amounts (≈) assume the structure as drawn. The source made the active and inactive calls. The rule behind the calls is not given here.

Columns and labels:
Bacillus subtilis = assay: Inhibition of N-terminal LgBiT-fused Bacillus subtilis NusB expressed in Escherichia coli BL21(DE3)pLysS interaction with C- terminal SmBiT-fused Bacillus subtilis NusE expressed in Escherichia coli BL21(DE3)pLysS at 100 uM preincubated for 10 mins followed by NusE addition and measured after 10 mins by nano-glo luciferase assay relative to control
Outline: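 NusB and NusE were mixed 1:1 at 1 µM in PBS, with compound at 100 µM. The read-out was percent inhibition of the NusB-NusE interaction.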

Bacteria = assay: Binding affinity to bacterial NusB assessed as change in chiral structure at 2 ug/ml by circular dichroism spectroscopic analysis
Outline: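 Circular dichroism spectra were recorded on NusB at 2.0 µg/mL in neutral phosphate buffer, alone and after mixing with compound at a 1:1 ratio. Binding was read as a change in the spectrum.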

Enterococcus faecium = assay: Antimicrobial activity against Enterococcus faecium ATCC 19433 incubated for 20 hrs by microdilution method; assay type: functional
Outline: (§1)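 Broth microdilution MIC testing done following CLSI guidelines.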

Streptococcus pneumoniae = assay: Antimicrobial activity against Streptococcus pneumoniae ATCC 49619 incubated for 20 hrs by microdilution method; assay type: functional; outline: as §1
Acinetobacter baumannii = assay: Antimicrobial activity against Acinetobacter baumannii ATCC 19606 incubated for 20 hrs by microdilution method; assay type: functional; outline: as §1
Pseudomonas aeruginosa = assay: Antimicrobial activity against Pseudomonas aeruginosa ATCC 27853 incubated for 20 hrs by microdilution method; assay type: functional; outline: as §1
Staphylococcus aureus [1] = assay: microbe, parasite or virus in culture; conditions: ATCC 25923, 20 h
Staphylococcus aureus [2] = assay: microbe, parasite or virus in culture; conditions: ATCC 29213, 20 h
[3] = microbe, parasite or virus in culture; conditions: Enterobacter cloacae, ATCC 13047, 20 h
Staphylococcus aureus [4] = assay: Antimicrobial activity against Staphylococcus aureus ATCC BAA43 incubated for 20 hrs by microdilution method; assay type: functional
Outline: (§2)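 MIC determined by microdilution following Clinical & Laboratory Standards Institute (CLSI) guidelines, read in µg/mL, against a panel of hospital- and community-acquired MRSA strains.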

[5] = system: Enterococcus casseliflavus; assay: Antimicrobial activity against Enterococcus casseliflavus ATCC 25788 incubated for 20 hrs by microdilution method; assay type: functional; outline: as §1
[6] = system: Staphylococcus epidermidis; assay: Antimicrobial activity against Staphylococcus epidermidis ATCC 12228 incubated for 20 hrs by microdilution method; assay type: functional; outline: as §1
[7] = (§3) Antimicrobial activity against Staphylococcus saprophyticus ATCC 15305 incubated for 20 hrs by microdilution method; assay type: functional, Staphylococcus saprophyticus subsp. saprophyticus; conditions: ATCC 15305, 20 h; outline: as §1
Streptococcus pyogenes = assay: Antimicrobial activity against Streptococcus pyogenes ATCC 19615 incubated for 20 hrs by microdilution method; assay type: functional; outline: as §1
Streptococcus agalactiae = assay: Antimicrobial activity against Streptococcus agalactiae ATCC 12386 incubated for 20 hrs by microdilution method; assay type: functional; outline: as §1
Staphylococcus aureus [8] = assay: Antimicrobial activity against Staphylococcus aureus ST239 incubated for 20 hrs by microdilution method; assay type: functional; outline: as §2
Staphylococcus aureus [9] = assay: Antimicrobial activity against Staphylococcus aureus ATCC BAA44 incubated for 20 hrs by microdilution method; assay type: functional; outline: as §2
Staphylococcus aureus [10] = assay: Antimicrobial activity against Staphylococcus aureus HA W231 ST45 incubated for 20 hrs by microdilution method; assay type: functional; outline: as §2
Staphylococcus aureus [11] = assay: Antimicrobial activity against CA-methicillin-resistant Staphylococcus aureus W47 ST30 incubated for 20 hrs by microdilution method; assay type: functional; outline: as §2
Staphylococcus aureus [12] = assay: Antimicrobial activity against CA-methicillin-resistant Staphylococcus aureus W45 ST59 incubated for 20 hrs by microdilution method; conditions: W45 ST59, 20 h
Staphylococcus aureus [13] = assay: Antimicrobial activity against CA-methicillin-resistant Staphylococcus aureus W46 ST59 incubated for 20 hrs by microdilution method; conditions: W46 ST59, 20 h
Staphylococcus aureus [14] = assay: Antimicrobial activity against Staphylococcus aureus USA300/ST8 incubated for 20 hrs by microdilution method; conditions: USA300 ST8, 20 h
Staphylococcus aureus [15] = assay: Antimicrobial activity against Staphylococcus aureus ST22 11B086169 incubated for 20 hrs by microdilution method; assay type: functional; outline: as §2
Staphylococcus aureus [16] = assay: Antimicrobial activity against CA-methicillin-resistant Staphylococcus aureus W4 ST338 incubated for 20 hrs by microdilution method; assay type: functional; outline: as §2
Staphylococcus aureus [17] = assay: Antimicrobial activity against CA-methicillin-resistant Staphylococcus aureus W48 ST217 incubated for 20 hrs by microdilution method; conditions: W48 ST217, 20 h
Staphylococcus aureus [18] = assay: Antimicrobial activity against Staphylococcus aureus HA W235 ST5 incubated for 20 hrs by microdilution method; assay type: functional; outline: as §2
[19] = Cytotoxicity against human A549 cells assessed as reduction in cell viability after 48 to 72 hrs by MTT assay; assay type: cell-based
[20] = Cytotoxicity against human HaCaT cells assessed as reduction in cell viability after 48 to 72 hrs by MTT assay; assay type: cell-based
[21] = Therapeutic index, ratio of CC50 for human A549 cells to 1/2 times MIC for Staphylococcus aureus ATCC 25923; assay type: toxicity; conditions: read-out: TI
[22] = Therapeutic index, ratio of CC50 for human HaCaT cells to 1/2 times MIC for Staphylococcus aureus ATCC 25923; assay type: toxicity; conditions: read-out: TI
[23] = system: Staphylococcus saprophyticus subsp. saprophyticus; assay: as §3; assay type: functional; outline: as §1
[24] = ATCC 19606 = CIP 70.34 = JCM 6841, 20 h

Molecule | inhibition (Bacillus subtilis) [%] | MIC (Enterococcus faecium; ATCC 19433, 20 h) [mg/L] | MIC (Streptococcus pneumoniae; ATCC 49619, 20 h) [mg/L] | MIC (Acinetobacter baumannii; [24]) [mg/L] | MIC (Pseudomonas aeruginosa; ATCC 27853, 20 h) [mg/L] | MIC (Staphylococcus aureus [1]) [mg/L] | MIC (Staphylococcus aureus [2]) [mg/L] | MIC [3] [mg/L] | MIC (Staphylococcus aureus [4]; ATCC BAA43, 20 h) [mg/L] | MIC ([5]; ATCC 25788, 20 h) [mg/L] | MIC ([6]; ATCC 12228, 20 h) [mg/L] | MIC [7] [mg/L] | MIC (Streptococcus pyogenes; ATCC 19615, 20 h) [mg/L] | MIC (Streptococcus agalactiae; ATCC 12386, 20 h) [mg/L] | MIC (Staphylococcus aureus [8]; CN79, 20 h) [mg/L] | MIC (Staphylococcus aureus [9]; ATCC BAA44, 20 h) [mg/L] | MIC (Staphylococcus aureus [10]; HA W231 ST45, 20 h) [mg/L] | MIC (Staphylococcus aureus [11]; W47 ST30, 20 h) [mg/L] | MIC (Staphylococcus aureus [12]) [mg/L] | MIC (Staphylococcus aureus [13]) [mg/L] | also measured
CC(C)(C)c1ccccc1/N=C/c1cc([N+](=O)[O-])ccc1O | 16.8 | > 256 | 64 (≈ 215 µM) | > 256 | > 256 | 4 (≈ 13.4 µM) | 16 (≈ 53.6 µM) | > 256 | – | – | – | – | – | – | – | – | – | – | – | – | Activity (Bacteria): Active
O=[N+]([O-])c1ccc(O)c(CNc2ccccc2C(F)(F)F)c1 | 61.5 | 8 (≈ 25.6 µM) | 8 (≈ 25.6 µM) | 128 (≈ 410 µM) | > 256 | 2 (≈ 6.41 µM) | 2 (≈ 6.41 µM) | 256 (≈ 820 µM) | 4 (≈ 12.8 µM) | 64 (≈ 205 µM) | 2 (≈ 6.41 µM) | 4 (≈ 12.8 µM) | 16 (≈ 51.2 µM) | 16 (≈ 51.2 µM) | 4 (≈ 12.8 µM) | 4 (≈ 12.8 µM) | 4 (≈ 12.8 µM) | 4 (≈ 12.8 µM) | 4 (≈ 12.8 µM) | 2 (≈ 6.41 µM) | MIC (Staphylococcus aureus [14]): 2 mg/L (≈ 6.41 µM); MIC (Staphylococcus aureus [15]; ST22 11B086169, 20 h): 4 mg/L (≈ 12.8 µM); MIC (Staphylococcus aureus [16]; W4 ST338, 20 h): 2 mg/L (≈ 6.41 µM); MIC (Staphylococcus aureus [17]): 2 mg/L (≈ 6.41 µM); MIC (Staphylococcus aureus [18]; HA W235 ST5, 20 h): 2 mg/L (≈ 6.41 µM); CC50 [19]: 20 µM; CC50 [20]: 18.3 µM; selectivity ratio [21]: 6; selectivity ratio [22]: 6
CC(C)(C)c1ccc(NCc2cc([N+](=O)[O-])ccc2O)cc1 | 10.8 | > 256 | 4 to 8 (≈ 13.3 to 26.6 µM) | > 256 | > 256 | 2 (≈ 6.66 µM) | 4 (≈ 13.3 µM) | > 256 | 4 (≈ 13.3 µM) | 32 (≈ 107 µM) | 4 (≈ 13.3 µM) | 8 (≈ 26.6 µM) | 16 (≈ 53.3 µM) | 16 (≈ 53.3 µM) | 4 (≈ 13.3 µM) | 4 (≈ 13.3 µM) | 4 (≈ 13.3 µM) | 4 (≈ 13.3 µM) | 4 (≈ 13.3 µM) | 4 (≈ 13.3 µM) | MIC (Staphylococcus aureus [14]): 4 mg/L (≈ 13.3 µM); MIC (Staphylococcus aureus [15]; ST22 11B086169, 20 h): 4 mg/L (≈ 13.3 µM); MIC (Staphylococcus aureus [16]; W4 ST338, 20 h): 4 mg/L (≈ 13.3 µM); MIC (Staphylococcus aureus [17]): 8 mg/L (≈ 26.6 µM); MIC (Staphylococcus aureus [18]; HA W235 ST5, 20 h): 4 mg/L (≈ 13.3 µM); CC50 [19]: 37.2 µM; CC50 [20]: 38.9 µM; selectivity ratio [21]: 11; selectivity ratio [22]: 12
GENTAMICIN | – | – | – | – | – | – | – | – | – | – | – | – | – | – | – | – | – | – | – | – | MIC (Staphylococcus aureus [4]): > 256 mg/L; MIC (Enterococcus faecium): 16 mg/L; MIC (Streptococcus pneumoniae): 32 mg/L; MIC (Acinetobacter baumannii; ATCC 19606 = CIP 70.34 = JCM 6841): 32 mg/L; MIC (Pseudomonas aeruginosa): 2 mg/L; MIC [5]: 4 mg/L; MIC [6]: 0.125 mg/L; MIC [23]: 0.0625 mg/L; MIC (Streptococcus pyogenes): 8 mg/L; MIC (Streptococcus agalactiae): 32 mg/L; MIC (Staphylococcus aureus [8]; CN79): > 256 mg/L; MIC (Staphylococcus aureus [9]): > 256 mg/L; MIC (Staphylococcus aureus [10]): 16 mg/L; MIC (Staphylococcus aureus [11]): 0.25 mg/L; MIC (Staphylococcus aureus [15]): 0.25 mg/L; MIC (Staphylococcus aureus [16]): 0.25 mg/L; MIC (Staphylococcus aureus [18]): > 256 mg/L
